Measurements reported in ChEMBL document CHEMBL3124843, “Synthesis, cytostatic, antimicrobial, and anti-HCV activity of 6-substituted 7-(het)aryl-7-deazapurine ribonucleosides” (J Med Chem, 2014).
Activity calls are given as the source filed them. How the calls were made is not given here.

Assays:
Escherichia coli [1] = assay: Antibacterial activity against Escherichia coli CCM 3954 after 24 hrs; assay type: functional, organism-based
Escherichia coli [2] = assay: Antibacterial activity against multi-resistant Escherichia coli C/16702 after 24 hrs; assay type: functional, organism-based
[3] = Cytostatic activity against human CEM-DNR-bulk cells after 72 hrs by MTT assay; assay type: functional, cell-based
Method in brief: (§1)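 IC50 is the concentration that cuts cell growth by 50%, read by quantitative metabolic MTT staining after a 3-day treatment. The resistant sublines were made by raising the concentration of the cytotoxic drug step by step. CEM-DNR-bulk (daunorubicin-selected) stably overexpresses mrp-1. K562-TAX (paclitaxel-selected) expresses only mdr-1. HCT116p53−/− carries null p53 alleles. BJ and MRC-5 are nonmalignant fibroblasts.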

K562 [4] = assay: Cytostatic activity against human K562 cells after 72 hrs by MTT assay; assay type: functional, cell-based; conditions: K562, 72 h; method in brief: as §1
Hepatitis C virus [5] = assay: Antiviral activity against Hepatitis C virus subtype 1b infected in human HuH7 cells; assay type: functional, organism-based, Hepacivirus hominis; conditions: genotype 1b, Huh-7
Staphylococcus aureus [6] = assay: Antibacterial activity against Staphylococcus aureus CCM 3953 after 24 hrs; assay type: functional, organism-based
HL-60 = assay: Antiproliferative activity against human HL60 cells after 72 hrs by XTT assay; assay type: functional, cell-based; conditions: HL-60, 72 h
Method in brief: (§2)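 Antiproliferative test on HL-60 promyelocytic leukemia and HeLa S3 cervical carcinoma cells growing in liquid suspension.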

Candida albicans = assay: Antifungal activity against Candida albicans after 48 hrs; assay type: functional, organism-based
Hepatitis C virus [7] = assay: Antiviral activity against Hepatitis C virus subtype 2a infected in human HuH7 cells; assay type: functional, organism-based, Hepacivirus hominis; conditions: genotype 2a, Huh-7
[8] = Antiproliferative activity against human HeLaS3 cells after 72 hrs by XTT assay; assay type: functional, cell-based; conditions: HeLa S3, 72 h; method in brief: as §2
BJ = assay: Cytostatic activity against human BJ cells after 72 hrs by MTT assay; assay type: ADME, cell-based; method in brief: as §1
Candida parapsilosis = assay: Antifungal activity against Candida parapsilosis after 48 hrs; assay type: functional, organism-based
Pichia kudriavzevii = assay: Antifungal activity against Candida crusei after 48 hrs; assay type: functional, organism-based
Staphylococcus aureus [9] = assay: Antibacterial activity against methicillin-resistant Staphylococcus aureus MRSA 4591 after 24 hrs; assay type: functional, organism-based
Pseudomonas aeruginosa [10] = assay: Antibacterial activity against multi-resistant Pseudomonas aeruginosa A/16575 after 24 hrs; assay type: functional, organism-based
HCT-116 [11] = assay: Cytostatic activity against human HCT116 cells after 72 hrs by MTT assay; assay type: functional, cell-based; conditions: HCT-116, 72 h; method in brief: as §1
A549 = assay: Cytostatic activity against human A549 cells after 72 hrs by MTT assay; assay type: functional, cell-based; conditions: A549, 72 h; method in brief: as §1
Candida tropicalis = assay: Antifungal activity against Candida tropicalis after 48 hrs; assay type: functional, organism-based
Enterococcus faecalis = assay: Antibacterial activity against Enterococcus faecalis CCM 4224 after 24 hrs; assay type: functional, organism-based
HCT-116 [12] = assay: Cytostatic activity against p53-deficient human HCT116 cells after 72 hrs by MTT assay; assay type: functional, cell-based; conditions: HCT-116, 72 h; method in brief: as §1
Pseudomonas aeruginosa [13] = assay: Antibacterial activity against Pseudomonas aeruginosa CCM 3955 after 24 hrs; assay type: functional, organism-based
HepG2 = assay: Antiproliferative activity against human HepG2 cells after 72 hrs by XTT assay; assay type: functional, cell-based; conditions: HepG2, 72 h
CCRF-CEM = assay: Cytostatic activity against human CCRF-CEM cells after 72 hrs by MTT assay; assay type: functional, cell-based; method in brief: as §1
MRC5 = assay: Cytostatic activity against human MRC5 cells after 72 hrs by MTT assay; assay type: ADME, cell-based; conditions: MRC5, 72 h; method in brief: as §1
[14] = tested on: Staphylococcus haemolyticus; assay: Antibacterial activity against methicillin-resistant Staphylococcus haemolyticus A/16568 after 24 hrs; assay type: functional, organism-based
K562 [15] = assay: Cytostatic activity against paclitaxel-resistant human K562 cells after 72 hrs by MTT assay; assay type: functional, cell-based; conditions: K562, 72 h; method in brief: as §1
[16] = Cytotoxicity against human HuH7 cells infected with Hepatitis C virus subtype 2a; assay type: cell-based, Huh-7
[17] = Cytotoxicity against human HuH7 cells infected with Hepatitis C virus subtype 1b; assay type: cell-based, Huh-7

SMILES	Activity (Escherichia coli [1])	Activity (Escherichia coli [2])	IC50 [3]	IC50 (K562 [4])	EC50 (Hepatitis C virus [5])	Activity (Staphylococcus aureus [6])	IC50 (HL-60)	Activity (Candida albicans)	EC50 (Hepatitis C virus [7])	IC50 [8]	IC50 (BJ)	Activity (Candida parapsilosis)	Activity (Pichia kudriavzevii)	Activity (Staphylococcus aureus [9])	Activity (Pseudomonas aeruginosa [10])	IC50 (HCT-116 [11])	IC50 (A549)	Activity (Candida tropicalis)	Activity (Enterococcus faecalis)	IC50 (HCT-116 [12])	also measured
Nc1nc2c(c(-c3ccsc3)cn2[C@@H]2O[C@H](CO)[C@@H](O)[C@H]2O)c(=O)[nH]1	inactive	inactive	> 20 µM	> 20 µM	> 44 µM	inactive	> 20 µM	inactive	> 44 µM	> 20 µM	> 100 µM	inactive	inactive	inactive	inactive	> 20 µM	> 20 µM	inactive	inactive	> 20 µM	Activity (Pseudomonas aeruginosa [13]): inactive; IC50 (HepG2): > 20 µM; IC50 (CCRF-CEM): > 20 µM; IC50 (MRC5): > 100 µM; Activity [14]: inactive; IC50 (K562 [15]): 18.3 µM; CC50 [16]: > 44 µM; CC50 [17]: > 44 µM
COc1ncnc2c1c(-c1ccccc1)cn2[C@@H]1O[C@H](CO)[C@@H](O)[C@H]1O	inactive	inactive	> 20 µM	> 20 µM	21 µM	inactive	> 20 µM	inactive	> 44 µM	> 20 µM	> 100 µM	inactive	inactive	inactive	inactive	> 20 µM	> 20 µM	inactive	inactive	> 20 µM	Activity (Pseudomonas aeruginosa [13]): inactive; IC50 (HepG2): > 20 µM; IC50 (CCRF-CEM): > 20 µM; IC50 (MRC5): > 100 µM; Activity [14]: inactive; IC50 (K562 [15]): > 20 µM; CC50 [16]: > 44 µM; CC50 [17]: > 44 µM
Cc1ncnc2c1c(Br)cn2[C@@H]1O[C@H](CO)[C@@H](O)[C@H]1O	inactive	inactive	> 20 µM	> 20 µM	12 µM	inactive	7.24 µM	inactive	20.7 µM	13.8 µM	> 100 µM	inactive	inactive	inactive	inactive	15.7 µM	> 20 µM	inactive	inactive	19.6 µM	Activity (Pseudomonas aeruginosa [13]): inactive; IC50 (HepG2): 5.55 µM; IC50 (CCRF-CEM): 15 µM; IC50 (MRC5): 24.4 µM; Activity [14]: inactive; IC50 (K562 [15]): 15.8 µM; CC50 [16]: 28.2 µM; CC50 [17]: 35.6 µM
CN(C)c1ncnc2c1c(-c1ccoc1)cn2[C@@H]1O[C@H](CO)[C@@H](O)[C@H]1O	inactive	inactive	> 20 µM	1.54 µM	7.88 µM	inactive	1.16 µM	inactive	> 44 µM	9.06 µM	99.2 µM	inactive	inactive	inactive	inactive	> 20 µM	> 20 µM	inactive	inactive	> 20 µM	Activity (Pseudomonas aeruginosa [13]): inactive; IC50 (HepG2): 12.5 µM; IC50 (CCRF-CEM): 13.3 µM; IC50 (MRC5): > 100 µM; Activity [14]: inactive; IC50 (K562 [15]): 14.9 µM; CC50 [16]: > 44 µM; CC50 [17]: > 44 µM
CN(C)c1ncnc2c1c(-c1ccccc1)cn2[C@@H]1O[C@H](CO)[C@@H](O)[C@H]1O	inactive	inactive	> 20 µM	> 20 µM	26.9 µM	inactive	> 20 µM	inactive	> 44 µM	> 20 µM	> 100 µM	inactive	inactive	inactive	inactive	> 20 µM	> 100 µM	inactive	inactive	> 20 µM	Activity (Pseudomonas aeruginosa [13]): inactive; IC50 (HepG2): > 20 µM; IC50 (CCRF-CEM): > 20 µM; IC50 (MRC5): > 100 µM; Activity [14]: inactive; IC50 (K562 [15]): > 20 µM; CC50 [16]: > 44 µM; CC50 [17]: > 44 µM
Nc1nc2c(c(-c3ccco3)cn2[C@@H]2O[C@H](CO)[C@@H](O)[C@H]2O)c(=O)[nH]1	inactive	inactive	> 20 µM	> 20 µM	> 44 µM	inactive	> 20 µM	inactive	> 44 µM	> 20 µM	> 100 µM	inactive	inactive	inactive	inactive	> 20 µM	> 20 µM	inactive	inactive	> 20 µM	Activity (Pseudomonas aeruginosa [13]): inactive; IC50 (HepG2): > 20 µM; IC50 (CCRF-CEM): > 20 µM; IC50 (MRC5): > 100 µM; Activity [14]: inactive; IC50 (K562 [15]): > 20 µM; CC50 [16]: > 44 µM; CC50 [17]: > 44 µM
Cc1ncnc2c1c(-c1cccs1)cn2[C@@H]1O[C@H](CO)[C@@H](O)[C@H]1O	inactive	inactive	> 20 µM	> 20 µM	6.67 µM	inactive	5.73 µM	inactive	> 44 µM	> 15 µM	> 100 µM	inactive	inactive	inactive	inactive	> 20 µM	> 20 µM	inactive	inactive	> 20 µM	Activity (Pseudomonas aeruginosa [13]): inactive; IC50 (HepG2): > 15 µM; IC50 (CCRF-CEM): > 20 µM; IC50 (MRC5): > 100 µM; Activity [14]: inactive; IC50 (K562 [15]): > 20 µM; CC50 [16]: > 44 µM; CC50 [17]: > 44 µM
CN(C)c1ncnc2c1c(-c1cc3ccccc3o1)cn2[C@@H]1O[C@H](CO)[C@@H](O)[C@H]1O	inactive	inactive	> 20 µM	> 20 µM	19.2 µM	inactive	> 20 µM	inactive	> 44 µM	> 20 µM	> 100 µM	inactive	inactive	inactive	inactive	> 20 µM	> 20 µM	inactive	inactive	> 20 µM	Activity (Pseudomonas aeruginosa [13]): inactive; IC50 (HepG2): > 20 µM; IC50 (CCRF-CEM): > 20 µM; IC50 (MRC5): > 100 µM; Activity [14]: inactive; IC50 (K562 [15]): > 20 µM; CC50 [16]: > 44 µM; CC50 [17]: > 44 µM
CNc1ncnc2c1c(I)cn2[C@@H]1O[C@H](CO)[C@@H](O)[C@H]1O	inactive	inactive	> 20 µM	> 100 µM	> 44 µM	inactive	> 20 µM	inactive	> 44 µM	> 20 µM	> 100 µM	inactive	inactive	inactive	inactive	> 100 µM	> 100 µM	inactive	inactive	> 100 µM	Activity (Pseudomonas aeruginosa [13]): inactive; IC50 (HepG2): > 20 µM; IC50 (CCRF-CEM): > 100 µM; IC50 (MRC5): > 100 µM; Activity [14]: inactive; IC50 (K562 [15]): > 20 µM; CC50 [16]: > 44 µM; CC50 [17]: > 44 µM
